Measurements reported in paper PMC12102734 (Protein Science : A Publication of the Protein Society, 2025).
mca = not defined here

What was measured:
[1] = tested on: 20S proteasome β1 subunit (single-step enriched extracts); assay: Proteasome inhibition in three Schistosoma species, β1 substrate mca-VDQMDGW-K; type: biochemical, S. mansoni, S. haematobium, S. japonicum
Summary of the method: (§1)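 Extracts of S. mansoni, S. haematobium and S. japonicum adults were enriched by 30%/60% ammonium sulfate precipitation. Extracts (S. haematobium 0.625 μg/μL; others 1.25 μg/μL) were preincubated 1 h with 500 nM test compound (one also at 250 nM) or 0.125% DMSO. An equal volume of substrate was then added: 20 μM β1 or β2 mca/K(dnp) substrate, or 40 μM β5 Ac-FNKL-amc. Read at 24°C, triplicate wells.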

[2] = tested on: 20S proteasome β5 subunit (single-step enriched extracts); assay: Proteasome inhibition in three Schistosoma species, β5 substrate Ac-FNKL-amc; type: biochemical, S. mansoni, S. haematobium, S. japonicum; settings: for inhibition of β5 activity, three Schistosoma species: extracts pre-incubated 1 h with 500 nM inhibitor; for reduction of β5 activity, across three Schistosoma species: 250 nM inhibitor
Summary of the method: as §1

[3] = molecular target: T1, Sm20S β2 subunit (Schistosoma mansoni, UniProt G4VSW3); assay: Inhibition of single-step enriched Sm20S, mca-FnKRR-K; type: biochemical
T1 sequence (G4VSW3 39-281): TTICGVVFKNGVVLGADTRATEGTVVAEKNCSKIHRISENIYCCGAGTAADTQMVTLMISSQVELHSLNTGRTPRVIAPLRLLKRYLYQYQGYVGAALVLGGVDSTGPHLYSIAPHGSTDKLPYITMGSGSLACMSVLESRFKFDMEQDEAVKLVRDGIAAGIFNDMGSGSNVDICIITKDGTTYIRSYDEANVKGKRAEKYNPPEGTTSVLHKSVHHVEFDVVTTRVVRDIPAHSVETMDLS
Summary of the method: (§2)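 Single-step enriched Sm20S: S. mansoni extract precipitated with ammonium sulfate (30% then 60% saturation, 60 min each on ice), resuspended in 100 mM Tris-HCl pH 7.5, 100 μM E-64, and concentrated on a 100 kDa filter. Assay buffer contained pepstatin, E-64 and AEBSF. Extract was incubated with test compound 1 h at RT, and cleavage of internally quenched mca/K(dnp) substrates was read at 24°C (ex/em 320/400 nm). Technical triplicates, curve fitting.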

[4] = molecular target: T2, Sm20S β1 subunit (Schistosoma mansoni, UniProt G4V926); assay: Inhibition of purified Sm20S, caspase-3 substrate mca-VDQMDGW-K; type: biochemical; settings: 100 nM inhibitor, 10 μM substrate
T2 sequence (G4V926 1-225): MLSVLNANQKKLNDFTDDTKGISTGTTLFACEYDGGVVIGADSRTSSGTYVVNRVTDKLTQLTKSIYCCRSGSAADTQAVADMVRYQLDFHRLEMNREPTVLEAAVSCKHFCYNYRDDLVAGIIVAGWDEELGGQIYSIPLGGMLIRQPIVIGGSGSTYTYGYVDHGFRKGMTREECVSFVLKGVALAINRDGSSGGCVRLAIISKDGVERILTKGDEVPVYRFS

[5] = molecular target: T1, Sm20S β2 subunit; assay: Concentration-response assay, purified Sm20S, Boc-LRR-amc substrate; type: biochemical; settings: for inhibition at 0.5 µM: 2 h, read-out: reduction of β2 activity (Boc-LRR-amc)
Summary of the method: (§3)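 Sm20S purified from adult worm homogenate by 30%/60% ammonium sulfate precipitation, gel filtration and DEAE anion exchange. Test compound was 3-fold serially diluted in DMSO, then diluted 250-fold into 20 mM Tris-HCl pH 7.5, 0.02% SDS with 20 nM enzyme. After 15 min preincubation, an equal volume of 20 μM substrate was added: Z-LLE-amc (β1), Boc-LRR-amc (β2) or Suc-LLVY-amc (β5). Read at RT for 2 h every 2 min. Max velocity over eight reads, normalized to 0.1% DMSO control, four-parameter logistic fit.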

[6] = molecular target: T3, Sm20S β5 subunit (Schistosoma mansoni, UniProt A0A5K4F079); assay: Concentration-response assay, purified Sm20S, Suc-LLVY-amc substrate; type: biochemical; settings: 500 nM inhibitor
T3 sequence (A0A5K4F079 63-264): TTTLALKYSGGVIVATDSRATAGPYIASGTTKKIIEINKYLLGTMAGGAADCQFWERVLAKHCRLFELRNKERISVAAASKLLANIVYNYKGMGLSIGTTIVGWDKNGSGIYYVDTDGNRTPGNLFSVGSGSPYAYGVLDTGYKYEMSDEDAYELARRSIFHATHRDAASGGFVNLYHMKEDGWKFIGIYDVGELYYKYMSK
Summary of the method: as §3

[7] = molecular target: T2, Sm20S β1 subunit; assay: Concentration-response assay, purified Sm20S, Z-LLE-amc substrate; type: biochemical
Summary of the method: as §3

[8] = tested on: 20S proteasome β2 subunit (single-step enriched extracts); assay: Proteasome inhibition in three Schistosoma species, β2 substrate mca-FnKRR-K; type: biochemical, S. mansoni, S. haematobium, S. japonicum; settings: extracts pre-incubated 1 h with 500 nM inhibitor
Summary of the method: as §1

[9] = molecular target: T2, Sm20S β1 subunit; assay: Inhibition of single-step enriched Sm20S, mca-VDQMDGW-K; type: biochemical
Summary of the method: as §2

[10] = tested on: Sm20S; type: biochemical, Schistosoma mansoni; settings: purified Sm20S
Summary of the method: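 Purified Sm20S at 10 nM was given 2-fold serial dilutions of each substrate and fluorescence was read at 24°C. Ex/em was 360/460 nm for amc and 320/400 nm for mca substrates. Ranges were 2–500 μM for the β1 pair and 6.25–500 μM for the β2 pair. Relative activity was normalized to the rate at 500 μM (β1 pair), 500 μM Boc-LRR-amc vs 31.25 μM mca-FnKRR-K(dnp) (β2), and 100 μM (β5 pair). Technical triplicates.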

Molecule: CC(C)C[C@H](NC(=O)[C@H](Cc1ccccc1)NC(=O)c1cnccn1)B(O)O [BTZ, bortezomib]
- inhibition of β1 activity, three Schistosoma species ([1]; extracts pre-incubated 1 h with 500 nM inhibitor): preferentially inhibited
- inhibition of β5 activity, three Schistosoma species [2]: preferentially inhibited
- inhibition of β2 activity with new substrate mca-FnKRR-K(dnp) ([3]; 10 μM inhibitor): did not inhibit
- reduction of β2 activity ([3]; up to 5 μM inhibitor): No reduction
- inhibition of mca-VDQMD*GW-K(dnp) hydrolysis by Sm20S [4]: inhibited
- inhibition of β2 activity with old substrate Boc-LRR-amc ([5]; 10 μM inhibitor): completely inhibited
- inhibition at 0.5 µM [5]: ~35%
- inhibition of β5 activity (Suc-LLVY-amc) [6]: strongly inhibited
- reduction of β1 activity (Z-LLE-amc) ([7]; 500 nM inhibitor, purified Sm20S): strongly inhibited

Molecule: CC(C)C[C@H](NC(=O)[C@H](CCc1ccccc1)NC(=O)CN1CCOCC1)C(=O)N[C@@H](Cc1ccccc1)C(=O)N[C@@H](CC(C)C)C(=O)[C@@]1(C)CO1 [CFZ, carfilzomib]
- inhibition of β5 activity, three Schistosoma species [2]: inhibited β5 and β2 more than β1
- inhibition of β2 activity, three Schistosoma species [8]: inhibited β5 and β2 more than β1
- inhibition at 0.5 µM [5]: ~40%
- inhibition of β1 activity with new substrate mca-VDQMDGW-K(dnp) ([9]; 10 μM inhibitor, single-step enriched Sm20S): only partially inhibitory
- inhibition at 5 µM ([9]; read-out: inhibition of β1 subunit): 15%
- inhibition of β5 activity (Suc-LLVY-amc) [6]: strongly inhibited
- inhibition of β1 activity with old substrate Z-LLE-amc ([7]; 10 μM inhibitor): fully inhibited
- inhibition at 0.5 µM ([7]; 2 h, read-out: reduction of β1 activity (Z-LLE-amc)): ~40%

Molecule: CCCCCC(=O)N[C@@H](Cc1c[nH]c2ccccc12)C(=O)N[C@@H](Cc1c[nH]c2ccccc12)C(=O)N[C@@H](Cc1ccccc1)C(=O)[C@@]1(C)CO1 [CP‐17]
- reduction in β1 activity, across three Schistosoma species ([1]; 250 nM inhibitor): little inhibition
- reduction of β5 activity, across three Schistosoma species [2]: > 90%

Molecule: C[C@@]12OC(=O)[C@]1([C@@H](O)[C@@H]1C=CCCC1)NC(=O)[C@@H]2CCCl [MZB, marizomib]
- reduction of β5 activity, across three Schistosoma species [2]: complete inactivation

Molecule: Ac‐FNKL‐amc
- cleavage rate relative to Suc-LLVY-amc ([10]; both substrates at 25 μM, β5): ~ 4 fold
- substrate concentration at which cleavage is maximal ([10]; β5 substrate): 25 µM

Molecule: Boc‐LRR‐amc
- cleavage by Sm20S over substrate concentration range ([10]; 6.25-500 μM substrate, β2): steadily increased across the entire concentration range

Molecule: mca‐VDQMDGW‐K(dnp)‐NH2 (mca-VDQMDGW-{K(dnp)-NH2}; reading uncertain; also: printed as mca‐VDQMDGW‐K(dnp)‐NH2)
- cleavage efficiency relative to LLE-amc ([10]; between 16 and 250 μM substrate, β1): ~ 2 fold
